Values after ≈ are worked out from the molar mass of the structure shown. One block for each compound: values may come before it.
Key:
Micrococcus luteus [1] = assay: Antibacterial activity against Micrococcus luteus MTCC 2470 after 24 hrs by well diffusion assay; assay type: functional; details: MTCC 2470, 24 h
Staphylococcus aureus [2] = assay: Antibacterial activity against Staphylococcus aureus MTCC 96 after 24 hrs by well diffusion assay; assay type: functional; details: MTCC 96, 24 h
Staphylococcus aureus [3] = assay: Antibacterial activity against Staphylococcus aureus MLS-16 MTCC 2940 after 24 hrs by well diffusion assay; assay type: functional; details: MLS-16 MTCC 2940, 24 h
Candida albicans [4] = assay: Antifungal activity against Candida albicans MTCC 3017 after 24 hrs by well diffusion assay; assay type: functional; details: MTCC 3017, 24 h
Summary of the method: (§1)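 Well diffusion screen against Candida and related fungal strains. Read-out is MIC in µg/mL, with miconazole as the reference drug.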

Bacillus subtilis [5] = assay: Antibacterial activity against Bacillus subtilis MTCC 121 after 24 hrs by well diffusion assay; assay type: functional; details: MTCC 121, 24 h
Escherichia coli = assay: Antibacterial activity against Escherichia coli MTCC 739 after 24 hrs by well diffusion assay; assay type: functional; details: MTCC 739, 24 h
Raoultella planticola = assay: Antibacterial activity against Klebsiella planticola MTCC 530 after 24 hrs by well diffusion assay; assay type: functional; details: MTCC 530, 24 h
Pseudomonas aeruginosa = assay: Antibacterial activity against Pseudomonas aeruginosa MTCC 2453 after 24 hrs by well diffusion assay; assay type: functional; details: MTCC 2453, 24 h
Candida albicans [6] = assay: Antifungal activity against Candida albicans MTCC 183 after 24 hrs by well diffusion assay; assay type: functional; details: MTCC 183, 24 h; summary of the method: as §1
Candida albicans [7] = assay: Antifungal activity against Candida albicans MTCC 227 after 24 hrs by well diffusion assay; assay type: functional; details: MTCC 227, 24 h; summary of the method: as §1
Candida albicans [8] = assay: Antifungal activity against Candida albicans MTCC 854 after 24 hrs by well diffusion assay; assay type: functional; details: MTCC 854, 24 h; summary of the method: as §1
Candida albicans [9] = assay: Antifungal activity against Candida albicans MTCC 1637 after 24 hrs by well diffusion assay; assay type: functional; details: MTCC 1637, 24 h; summary of the method: as §1
Candida albicans [10] = assay: Antifungal activity against Candida albicans MTCC 3018 after 24 hrs by well diffusion assay; assay type: functional; details: MTCC 3018, 24 h; summary of the method: as §1
Candida albicans [11] = assay: Antifungal activity against Candida albicans MTCC 3958 after 24 hrs by well diffusion assay; assay type: functional; details: MTCC 3958, 24 h; summary of the method: as §1
Candida albicans [12] = assay: Antifungal activity against Candida albicans MTCC 4748 after 24 hrs by well diffusion assay; assay type: functional; details: MTCC 4748, 24 h; summary of the method: as §1
Candida albicans [13] = assay: Antifungal activity against Candida albicans MTCC 7315 after 24 hrs by well diffusion assay; assay type: functional; details: MTCC 7315, 24 h; summary of the method: as §1
Candida parapsilosis [14] = assay: Antifungal activity against Candida parapsilosis MTCC 1744 after 24 hrs by well diffusion assay; assay type: functional; details: Lodderomyces parapsilosis, MTCC 1744, 24 h; summary of the method: as §1
[Candida] aaseri = Antifungal activity against Candida aaseri MTCC 1962 after 24 hrs by well diffusion assay; assay type: functional; details: Yamadazyma aaseri, MTCC 1962, 24 h; summary of the method: as §1
Nakaseomyces glabratus = assay: Antifungal activity against Candida glabrata MTCC 3019 after 24 hrs by well diffusion assay; assay type: functional; details: MTCC 3019, 24 h; summary of the method: as §1
Pichia kudriavzevii = assay: Antifungal activity against Pichia kudriavzevii MTCC 3020 after 24 hrs by well diffusion assay; assay type: functional; details: MTCC 3020, 24 h; summary of the method: as §1
Pichia sporocuriosa = assay: Antifungal activity against Issatchenkia hanoiensis MTCC 4755 after 24 hrs by well diffusion assay; assay type: functional; details: MTCC 4755, 24 h; summary of the method: as §1
Candida parapsilosis [15] = assay: Inhibition of ergosterol biosynthesis in Candida parapsilosis MTCC 1744 assessed as mean ergosterol content at 2 ug/ml after 20 hrs by spectrophotometric analysis (Rvb=1.62 +/- 0.08 ug/ml); assay type: functional
Candida parapsilosis [16] = assay: Inhibition of ergosterol biosynthesis in Candida parapsilosis MTCC 1744 assessed as mean ergosterol content at 4 ug/ml after 20 hrs by spectrophotometric analysis (Rvb=1.62 +/- 0.08 ug/ml); assay type: functional
Candida parapsilosis [17] = assay: Inhibition of ergosterol biosynthesis in Candida parapsilosis MTCC 1744 assessed as mean ergosterol content at 8 ug/ml after 20 hrs by spectrophotometric analysis (Rvb=1.62 +/- 0.08 ug/ml); assay type: functional
Candida parapsilosis [18] = assay: Inhibition of ergosterol biosynthesis in Candida parapsilosis MTCC 1744 assessed as mean ergosterol content at 16 ug/ml after 20 hrs by spectrophotometric analysis (Rvb=1.62 +/- 0.08 ug/ml); assay type: functional
Micrococcus luteus [19] = assay: Bactericidal activity against Micrococcus luteus MTCC 2470 after 24 hrs; assay type: functional; details: MTCC 2470, 24 h
Summary of the method: (§2)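 Minimum bactericidal concentration was determined on four Gram-positive strains, for the compounds active in the preliminary antibacterial screen.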

Bacillus subtilis [20] = assay: Bactericidal activity against Bacillus subtilis MTCC 121 after 24 hrs by well diffusion assay; assay type: functional; details: MTCC 121, 24 h; summary of the method: as §2
Micrococcus luteus [21] = assay: Antibiofilm activity against Micrococcus luteus MTCC 2470 after 24 hrs by crystal violet staining based method; assay type: functional, organism-based; details: MTCC 2470, 24 h
Summary of the method: (§3)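 Biofilm inhibition was tested on the four Gram-positive strains, using crystal violet staining.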

Bacillus subtilis [22] = assay: Antibiofilm activity against Bacillus subtilis MTCC 121 after 24 hrs by well diffusion assay by crystal violet staining based method; assay type: functional, organism-based; details: MTCC 121, 24 h; summary of the method: as §3
[23] = Cytotoxicity against human DU145 cells by MTT assay; assay type: functional, cell-based; details: DU-145
HepG2 = assay: Cytotoxicity against human HepG2 cells by MTT assay; assay type: functional, cell-based
[24] = Cytotoxicity against human SKOV3 cells by MTT assay; assay type: functional, cell-based; details: SK-OV-3
MDA-MB-231 = assay: Cytotoxicity against human MDA-MB-231 cells by MTT assay; assay type: functional, cell-based

MIC (Micrococcus luteus [1]): > 125 µg/mL
MIC (Staphylococcus aureus [2]): > 125 µg/mL
MIC (Staphylococcus aureus [3]): > 125 µg/mL
MIC (Candida albicans [4]): 7.8 µg/mL (≈ 18.7 µM)
MIC (Bacillus subtilis [5]): > 125 µg/mL
MIC (Escherichia coli): > 125 µg/mL
MIC (Pseudomonas aeruginosa): > 125 µg/mL
MIC (Candida albicans [6]): 7.8 µg/mL (≈ 18.7 µM)
MIC (Candida albicans [7]): 7.8 µg/mL (≈ 18.7 µM)
MIC (Candida albicans [8]): 7.8 µg/mL (≈ 18.7 µM)
MIC (Candida albicans [9]): 7.8 µg/mL (≈ 18.7 µM)
MIC (Candida albicans [10]): 7.8 µg/mL (≈ 18.7 µM)
MIC (Candida albicans [11]): 7.8 µg/mL (≈ 18.7 µM)
MIC (Candida albicans [12]): 7.8 µg/mL (≈ 18.7 µM)
MIC (Candida albicans [13]): 7.8 µg/mL (≈ 18.7 µM)
MIC (Candida parapsilosis [14]): 7.8 µg/mL (≈ 18.7 µM)
MIC ([Candida] aaseri): 7.8 µg/mL (≈ 18.7 µM)
MIC (Nakaseomyces glabratus): 7.8 µg/mL (≈ 18.7 µM)
MIC (Pichia kudriavzevii): 7.8 µg/mL (≈ 18.7 µM)
MIC (Pichia sporocuriosa): 7.8 µg/mL (≈ 18.7 µM)
SMILES: Clc1ccc(COC(Cn2ccnc2)c2ccc(Cl)cc2Cl)c(Cl)c1 (configuration not stated) [MICONAZOLE]
MIC (Raoultella planticola): > 125 µg/mL
MFC (Candida albicans [6]): 7.8 µg/mL (≈ 18.7 µM)
MFC (Candida albicans [7]): 15.6 µg/mL (≈ 37.5 µM)
MFC (Candida albicans [8]): 7.8 µg/mL (≈ 18.7 µM)
MFC (Candida albicans [9]): 15.6 µg/mL (≈ 37.5 µM)
MFC (Candida albicans [10]): 7.8 µg/mL (≈ 18.7 µM)
MFC (Candida albicans [11]): 7.8 µg/mL (≈ 18.7 µM)
MFC (Candida albicans [12]): 7.8 µg/mL (≈ 18.7 µM)
MFC (Candida albicans [13]): 15.6 µg/mL (≈ 37.5 µM)
MFC (Candida parapsilosis [14]): 7.8 µg/mL (≈ 18.7 µM)
MFC ([Candida] aaseri): 15.6 µg/mL (≈ 37.5 µM)
MFC (Nakaseomyces glabratus): 7.8 µg/mL (≈ 18.7 µM)
MFC (Pichia kudriavzevii): 7.8 µg/mL (≈ 18.7 µM)
MFC (Pichia sporocuriosa): 7.8 µg/mL (≈ 18.7 µM)
Activity (Candida parapsilosis [15]): 1.28 µg/mL
Activity (Candida parapsilosis [16]): 0.54 µg/mL
Activity (Candida parapsilosis [17]): 0.24 µg/mL
Activity (Candida parapsilosis [18]): 0.09 µg/mL

MIC (Micrococcus luteus [1]): 15.6 µg/mL (≈ 33.9 µM)
MIC (Staphylococcus aureus [2]): > 125 µg/mL
MIC (Staphylococcus aureus [3]): > 125 µg/mL
MIC (Candida albicans [4]): 31.2 µg/mL (≈ 67.9 µM)
MIC (Bacillus subtilis [5]): 7.8 µg/mL (≈ 17 µM)
MIC (Escherichia coli): > 125 µg/mL
MIC (Pseudomonas aeruginosa): > 125 µg/mL
IC50 (Micrococcus luteus [21]): 8.2 µM
IC50 (Bacillus subtilis [22]): 4.4 µM
SMILES: CCCCCCCCC(CCCCCCCCC(=O)OC)SCC(=O)NCC(=O)OC (configuration not stated)
MIC (Raoultella planticola): > 125 µg/mL
MBC (Micrococcus luteus [19]): 31.2 µg/mL (≈ 67.9 µM)
MBC (Bacillus subtilis [20]): 3.9 µg/mL (≈ 8.48 µM)
IC50 [23]: 30.8 µM
IC50 (HepG2): 29.6 µM
IC50 [24]: 25.2 µM
IC50 (MDA-MB-231): 31.4 µM

MIC (Micrococcus luteus [1]): > 125 µg/mL
MIC (Staphylococcus aureus [2]): > 125 µg/mL
MIC (Staphylococcus aureus [3]): > 125 µg/mL
MIC (Candida albicans [4]): > 125 µg/mL
MIC (Bacillus subtilis [5]): > 125 µg/mL
MIC (Escherichia coli): > 125 µg/mL
MIC (Pseudomonas aeruginosa): > 125 µg/mL
SMILES: CCCCCCCCC(CCCCCCCCC(=O)OC)SCC(=O)N[C@H](C(=O)OC)c1c[nH]c2ccccc12 (some centres not stated)
MIC (Raoultella planticola): > 125 µg/mL

— ChEMBL document CHEMBL3745670, “Synthesis and biological evaluation of novel lipoamino acid derivatives” (Bioorg Med Chem Lett, 2016)
